V1R ag counter – counter-screen for oxytocin receptor agonists: human V1a receptor agonists. CHO-V1R cells, Fluo-8 calcium fluorescence, agonist mode; 0% DMSO, 100% 3 nM vasopressin. activation, % at 3 µM. hit rate 0.25% among 320,000. AID 2797;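 active = activation above the mean activation of all tested compounds plus 3 SD, per screening run, cut at about 20% in these data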;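 note: signal is peak over basal fluorescence ratio across a 100 second FLIPR read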
TAAR1 antagonist – antagonists of human TAAR1; Q96RJ0; inhibition, % at 3 µM; hit rate 1.5% among 360,000; AID 624466; CHO RD-HGA16 TAAR1, Fluo-8 calcium fluorescence, antagonist;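 active = inhibition above a per-plate cutoff, the mean inhibition of test compounds on that plate plus 3 SD, cut at about 49% in these data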
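Assay system: CHO-derived RD-HGA16 cells stably expressing human TAAR1 plus Gα16. Timing: 140 s kinetic read after compound, 140 s after agonist. Technique: kinetic Fluo-8 calcium fluorescence measurement. Measure: % inhibition of agonist calcium response.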
TAAR1 ag – human TAAR1 agonism; Q96RJ0; hit rate 0.99% among 360,000; AID 624467; CHO RD-HGA16 TAAR1, Fluo-8 calcium fluorescence; vehicle wells 0%, saturating PEA agonist 100%; activation, % at 3 µM;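 active = activation above the mean activation of all test compounds in the run plus 3 SD, cut at about 38% in these data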
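Test system: RD-HGA16 (CHO) cells co-expressing Gα16 and hTAAR1 | Doses: Single dose, 3 µM | Schedule: 17-24 h seeding, 75 min 37 °C dye, 30 min RT | Evaluation: % activation from peak over basal fluorescence ratio, DMSO-to-PEA scaled | Technique: Kinetic Fluo-8 calcium fluorescence | Benchmarks: Low control DMSO, high control PEA (EC100)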
OXTR potentiator – potentiators of human oxytocin receptor; P30559; CHO-OTR cells, Fluo-8 calcium fluorescence, potentiator mode; 0% = oxytocin EC15, 100% = EC100; activation, % at 3 µM; hit rate 0.061% among 320,000; AID 2445;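 active = activation above that plate's cutoff, the mean activation of tested compounds plus 3 SD, cut at about 6.6% in these data, passing the limit was not always enough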
Target sequence (P30559 whole entry, looked up): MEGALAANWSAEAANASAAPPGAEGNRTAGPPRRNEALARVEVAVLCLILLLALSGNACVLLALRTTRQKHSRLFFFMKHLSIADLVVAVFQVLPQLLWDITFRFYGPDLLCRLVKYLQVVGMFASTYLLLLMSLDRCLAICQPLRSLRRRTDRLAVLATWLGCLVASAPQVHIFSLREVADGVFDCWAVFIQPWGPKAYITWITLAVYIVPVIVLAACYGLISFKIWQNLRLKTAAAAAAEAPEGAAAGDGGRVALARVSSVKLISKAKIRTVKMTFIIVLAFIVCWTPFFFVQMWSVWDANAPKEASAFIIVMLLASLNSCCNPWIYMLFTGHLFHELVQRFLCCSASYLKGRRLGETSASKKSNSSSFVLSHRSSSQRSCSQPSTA
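Measured by – Fluo-8 calcium dye fluorescence · Test system – human OTR in CHO cells · Dosing – one concentration, 3.0 µM compound · Controls – EC15 oxytocin alone as 0%, 75 nM oxytocin as 100% · Evaluation – normalized max/min fluorescence ratio, % activation · Timing – 6 min pre-incubation, 100 s read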
OXTR ag – activates the human oxytocin receptor; P30559; CHO-OTR cells, Fluo-8 calcium fluorescence; normalized: DMSO 0%, oxytocin 100%; activation, % at 3 µM; hit rate 0.32% among 320,000; AID 2435;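 active = activation above the mean of all tested compounds plus 3 SD, cutoff set per screening run, cut at about 20% in these data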;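 note: peak over basal fluorescence ratio from a 100 s FLIPR kinetic read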
Each line names hits and unclear results; the compound was inactive in the other large screens. Shown are actives, neighbours in structure and some others; about 2.3% of the full set was active somewhere.

CC(C)N(Cc1nccn1C)C(=O)c1ccc2oc(Cc3ccccc3)nc2c1	none (no result: V1R ag counter, OXTR potentiator, OXTR ag)
Cn1c(CC(=O)Nc2ccc(Cl)c(Cl)c2)nnc1SCC(=O)NCc1ccccc1	TAAR1 ag 38
O=C(Nc1ccncc1)Nc1ccc(F)c(Cl)c1	TAAR1 ag 49
COc1ccc(CNC(=O)[C@H](C)[C@@H]2C[C@@]2(C)[C@@H](NC(=O)OCc2ccccc2)c2ccccc2)cc1OC	none
COc1ccccc1CCNC(=O)C(=O)NCC1OCCN1S(=O)(=O)c1ccc(OC)c(OC)c1 (stereo not drawn)	TAAR1 ag 40
CCCC(=O)Nc1ccc(C(=O)NNC(=S)NC(=O)c2cccs2)cc1	none
CCNC(=O)N1CCN(c2ccc(N3CCN(C(=O)NCC)[C@H](C)C3)c(C)c2)[C@H](C)C1	none (no result: V1R ag counter, OXTR potentiator, OXTR ag)
COC(=O)CN1C(=O)S/C(=C/c2ccc(N3CCCCC3)o2)C1=O	TAAR1 antagonist 60, TAAR1 ag 100
CCN(c1ccc(NC(=O)COC(=O)C2CCN(c3ccc(C(F)(F)F)cn3)CC2)cc1)C(C)C	none (no result: V1R ag counter, OXTR potentiator, OXTR ag)
O=S(=O)(Nc1ccccc1)c1ccc(Oc2ncc(C(F)(F)F)cc2Cl)cc1	V1R ag counter 22, TAAR1 antagonist 69, TAAR1 ag 37, OXTR ag 30
Cc1ccnc(NC(=O)C2CCN(S(=O)(=O)c3ccc(Cl)c(C(F)(F)F)c3)CC2)c1	none
CCOc1ccc(C(C)NC(=S)NCc2ccc(Cl)cc2)cc1 (stereo not drawn)	TAAR1 ag 45
COc1ccc(/C=N/NS(=O)(=O)c2ccc(F)cc2)cc1COc1cc(F)ccc1[N+](=O)[O-]	none
COc1ccc(NC(=O)c2cc(-c3cc(Cl)ccc3O)n[nH]2)c(OC)c1	none
CCN(CC)c1ccc2c(-c3ccc(S(=O)(=O)O)cc3S(=O)(=O)[O-])c3ccc(=[N+](CC)CC)cc-3oc2c1	V1R ag counter 180, OXTR ag 266 (no result: TAAR1 antagonist, TAAR1 ag)
CCN1/C(=C/C(C)=O)Sc2ccc(OC)cc21	none
CCC(Oc1ccc2c(=O)c(-c3ccccc3OC)coc2c1)C(=O)OCc1ccccc1 (stereo not drawn)	TAAR1 antagonist 55
COc1ccc(CNC[C@@H](CCCCN(C)Cc2ccc(OC)cc2)N2C[C@H](c3ccccc3)N(CCc3ccc(Cl)c(Cl)c3)C(=O)C2=O)cc1	V1R ag counter 58, OXTR ag 29 (no result: TAAR1 antagonist, TAAR1 ag)
CC(C)c1cc(-c2cc(C(=O)Nc3ccccc3)on2)nc(NCC2CC2)n1	none (no result: TAAR1 antagonist, TAAR1 ag)
OC(c1ccccc1)(c1ccccc1)C1CCN(CCCOc2ccc3c(c2)CCCC3)CC1	TAAR1 ag 42 (no result: V1R ag counter, OXTR potentiator, OXTR ag)
C(=C\c1ccccc1)/C=N/n1cnnc1	none
CCOC(=O)C1=C(COC(=O)/C=C/c2ccc(Cl)cc2)NC(=O)NC1C (stereo not drawn)	none
COC(=O)c1sc(-c2ccc(C(C)(C)C)cc2)cc1NC(=O)COCC(=O)O	TAAR1 antagonist 50
COc1cc(-c2cc(C(=O)Nc3ccc(S(=O)(=O)NCc4ccco4)cc3)c3ccccc3n2)cc(OC)c1OC	TAAR1 antagonist 57
Cc1nn(-c2ccccc2)c(Cl)c1/C=N/NC(=O)OC(C)(C)C	TAAR1 antagonist 54
CCOC(=O)C1CSCCS(=O)(=O)N1Cc1ccccc1F (stereo not drawn)	none (no result: V1R ag counter, OXTR potentiator, OXTR ag)
CCCCOCC1CN(CCCC)S(=O)(=O)c2c(F)cccc2O1 (stereo not drawn)	none (no result: V1R ag counter, OXTR potentiator, OXTR ag)
COc1cc(NC(=O)c2ccnc(N)c2)cc(C(=O)Nc2cccc(C(F)(F)F)c2)c1	none
CCN(CC)CCNC(=O)c1ccc(Cl)c(S(=O)(=O)Nc2ccccc2OC)c1	none
O=S(=O)(CS(=O)(=O)c1ccc(Br)cc1)c1ccc(Br)cc1	none (no result: V1R ag counter, OXTR potentiator, OXTR ag)
COc1ccc(N(CC(=O)Nc2ccc3c(c2)OCO3)S(=O)(=O)c2ccccc2)c(OC)c1	TAAR1 antagonist 56
Cc1cc(Oc2cccnc2)ccc1NC(=O)Cc1cn(C)c2ccccc12	none (no result: V1R ag counter, OXTR potentiator, OXTR ag)
O=S1(=O)N[C@@H](Cc2ccccc2)COc2cc(N3CCOCC3)ccc21	none (no result: V1R ag counter, OXTR potentiator, OXTR ag)
CCOc1ccc(C(C(=O)NCC2CCCO2)N(C(=O)c2snc(C(N)=O)c2N)c2ccc(F)cc2)cc1 (stereo not drawn)	TAAR1 antagonist 49
C=CCSC1=C(C#N)C(c2ccccc2Cl)C(C(=O)c2cccs2)C(O)(C(F)(F)F)N1 (stereo not drawn)	TAAR1 antagonist 56

Bioassay records (PubChem BioAssay)
